Reference: publication PMC3672268 (Molecular pharmaceutics, 2013)

B1: SCGB3A2: purified recombinant mouse secretoglobin 3A2 protein, given as treatment for PF (protein, UniProt Q920H1 22-91, looked up)
Secretoglobin family 3A …: LLINRLPVVDKLPVPLDDIIPSFDPLKMLLKTLGISVEHLVTGLKKCVDELGPEASEAVKKLLEALSHLV

Key:
Type in all cases: in vivo, C57BL/6N mice
[1] = Body weight in BLM-induced mouse PF model; settings: mice that received BLM, no SCGB3A2 treatment
Summary of the method: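 C57BL/6N mice (7–8 weeks old, n = 10 per group) received one intratracheal dose of BLM (1.5 units/kg) by intubation, or PBS as control. Body weight was tracked over the 21-day study and expressed relative to the group's average day 0 weight, which was set as 100%.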

Mmp2 mRNA = test: Quantitative RT-PCR of Mmp2 mRNA in lungs of PF model; settings: for increase of Mmp2 mRNA level vs PBS-treated control lungs: qRT-PCR normalised to β-actin, mean ± SD
Summary of the method: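 Mouse lung Mmp2 mRNA was measured by qRT-PCR (Superscript II RT) with gene-specific Mmp2 and β-actin primers. Cycling was 50 °C for 2 min and 95 °C for 10 min, then 40 cycles of 95 °C for 15 s and 60 °C for 40 s. Values were normalised to β-actin by ΔΔCt, with day-21 PBS lungs set as 1. Samples were taken on days 7/14/21 post-BLM; mean ± SD.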

MMP-2 [2] = test: Western blot of active MMP-2 protein in lungs; settings: day 21 PF model, SCGB3A2-treated
Summary of the method: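 Minced lung was lysed in RIPA buffer (Tris, NaCl, SDS, deoxycholate, Triton X-100, EDTA, NaF, orthovanadate) with protease inhibitors. Lysates were reduced, run on 10% SDS-PAGE, transferred to PVDF and blocked in TBS-Tween with 5% milk. Blots were probed with rabbit anti-MMP-2 ([…]) and β-actin, then an HRP secondary, and read by chemiluminescence on film or imager. Lungs were taken on day 21.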

MMP-2 [3] = biological target: MMP-2 (Mus musculus, UniProt P33434); test: Fluorescence microscopy of cleaved MMP-P12 in lung sections; settings: SCGB3A2-treated lung sections
Chain of MMP-2 (Mus musculus, UniProt P33434) (P33434 110-662): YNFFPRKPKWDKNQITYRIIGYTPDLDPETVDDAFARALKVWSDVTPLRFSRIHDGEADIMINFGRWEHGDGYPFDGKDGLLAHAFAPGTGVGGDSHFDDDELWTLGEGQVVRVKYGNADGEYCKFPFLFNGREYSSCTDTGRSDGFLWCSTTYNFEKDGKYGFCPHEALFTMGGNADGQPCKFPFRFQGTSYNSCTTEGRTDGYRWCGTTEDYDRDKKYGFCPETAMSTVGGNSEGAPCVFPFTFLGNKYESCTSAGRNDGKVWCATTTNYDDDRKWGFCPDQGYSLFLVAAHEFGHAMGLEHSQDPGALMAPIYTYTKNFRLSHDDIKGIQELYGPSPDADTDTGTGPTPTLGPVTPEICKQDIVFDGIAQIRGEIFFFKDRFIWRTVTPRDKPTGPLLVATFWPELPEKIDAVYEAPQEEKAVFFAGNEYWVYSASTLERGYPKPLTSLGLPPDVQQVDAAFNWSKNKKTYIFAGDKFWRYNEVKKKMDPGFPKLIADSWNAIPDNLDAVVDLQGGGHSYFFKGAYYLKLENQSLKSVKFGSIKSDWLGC
Summary of the method: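 Fibrotic mouse lungs were frozen, and 10 μm sections were air-dried, fixed in cold acetone for 20 min, air-dried for 30 min at RT and blocked with 10% BSA for 30 min. Sections were incubated with rabbit anti-MMP2 (10 μg/mL) for 60 min at RT in the dark, then Cy3 donkey anti-rabbit, and mounted in DAPI. Cy5.5 from the cleaved probe was viewed directly by epifluorescence at ×400.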

collagen fibers = test: Masson's trichrome staining of collagen in lung sections; settings: day 21; SCGB3A2 0.25 mg/kg/day i.v. for five days from day 7 after BLM
Summary of the method: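 Lungs were inflated and fixed in 4% paraformaldehyde, embedded in paraffin, cut into 4-μm whole-lung sections and stained with Masson's trichrome (collagen blue), with H&E alongside. Lungs were collected on day 21.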

Molecule | body weight loss by day 21 [1] | increase of Mmp2 mRNA level vs PBS-treated control lungs (Mmp2 mRNA; day 7 post-BLM administration) | increase of Mmp2 mRNA level vs PBS-treated control lungs (Mmp2 mRNA; day 14 post-BLM administration) | increase of Mmp2 mRNA level vs PBS-treated control lungs (Mmp2 mRNA; day 21 post-BLM administration) | active MMP-2 protein expression vs no treatment group (MMP-2 [2]) | MMP-P12 cleavage (green) and MMP-2 (red) signals in lung sections (MMP-2 [3]) | Mmp2 mRNA expression vs no treatment group (Mmp2 mRNA; day 21 PF model, SCGB3A2-treated, qRT-PCR) | collagen expression in lungs vs BLM only-treated group (collagen fibers)
bleomycin [BLM] | ~ 20% | 4.25±0.84 folds | 6±1.05 folds | 9±1.87 folds | – | – | – | –
B1 | – | – | – | – | decreased | weak | decreased | much lower
